# Assay results from ChEMBL document CHEMBL5058577, “EUbOPEN Chemogenomics Library 2 (Multiplex)” (2022).
# Test system: Fibroblast
# Test: Multiplex assay against human fibroblast
# Assay type: toxicity, cell-based
# Procedure, shortened: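 Four dyes were applied at seeding to live cells: Hoechst33342, BioTracker Green Microtubule Cytoskeleton Dye, MitoTracker Red and Annexin V Alexa Fluor 680. Imaging after compound addition used a CQ1 microscope at 37°C and 5% CO2. CellPathfinder machine-learning gating then sorted cells into Hoechst high-intensity objects or normal cells, normal cells into healthy, pyknosed or fragmented nuclei, and pyknosed cells into mitotic or apoptotic, with tubulin, mitochondrial-mass and membrane-permeability phenotypes given as per cents of healthy-nucleus cells.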
# [1] = 12 h, 1 µM, compound concentration 1 uM, replicate 1
# [2] = 12 h, 1 µM, compound concentration 1 uM, replicate 2
# [3] = 12 h, 10 µM, compound concentration 10 uM, replicate 1
# [4] = 12 h, 10 µM, compound concentration 10 uM, replicate 2
# [5] = 24 h, 1 µM, compound concentration 1 uM, replicate 1
# [6] = 24 h, 1 µM, compound concentration 1 uM, replicate 2
# [7] = 24 h, 10 µM, compound concentration 10 uM, replicate 1
# [8] = 24 h, 10 µM, compound concentration 10 uM, replicate 2
# [9] = 48 h, 1 µM, compound concentration 1 uM, replicate 1
# [10] = 48 h, 1 µM, compound concentration 1 uM, replicate 2
# [11] = 48 h, 10 µM, compound concentration 10 uM, replicate 1
# [12] = 48 h, 10 µM, compound concentration 10 uM, replicate 2
smiles,measurement,setting,value
CCc1cc2cc(NS(=O)(=O)c3ccc(C#N)cc3)ccc2n(CC)c1=O,Population Apoptotic (%),[1],42%
same,Population Fragmented Nuclei (%),[1],16%
same,Population Healthy Nuclei (%),[1],64%
same,Population Hoechst High Intensity Objects (%),[1],1%
same,Population Membrane Permeable-Phenotype (%),[1],1%
same,Population Mitochondria Different-Phenotype (%),[1],3%
same,Population Mitotic Cells (%),[1],57%
same,Population Normal (%),[1],98%
same,Population Pyknosed Nuclei (%),[1],18%
same,Population Tubulin-Different-Phenotype (%),[1],24%
same,Total Cell Count,[1],157
same,Population Fragmented Nuclei (%),[2],27%
same,Population Healthy Nuclei (%),[2],40%
same,Population Hoechst High Intensity Objects (%),[2],6%
same,Population Membrane Permeable-Phenotype (%),[2],9%
same,Population Mitochondria Different-Phenotype (%),[2],7%
same,Population Normal (%),[2],93%
same,Population Pyknosed Nuclei (%),[2],32%
same,Population Tubulin-Different-Phenotype (%),[2],39%
same,Total Cell Count,[2],173
same,Population Apoptotic (%),[3],42%
same,Population Fragmented Nuclei (%),[3],18%
same,Population Healthy Nuclei (%),[3],54%
same,Population Hoechst High Intensity Objects (%),[3],1%
same,Population Membrane Permeable-Phenotype (%),[3],1%
same,Population Mitochondria Different-Phenotype (%),[3],5%
same,Population Mitotic Cells (%),[3],57%
same,Population Normal (%),[3],98%
same,Population Pyknosed Nuclei (%),[3],26%
same,Population Tubulin-Different-Phenotype (%),[3],65%
same,Total Cell Count,[3],133
same,Population Apoptotic (%),[4],18%
same,Population Fragmented Nuclei (%),[4],19%
same,Population Healthy Nuclei (%),[4],43%
same,Population Hoechst High Intensity Objects (%),[4],5%
same,Population Membrane Permeable-Phenotype (%),[4],12%
same,Population Mitochondria Different-Phenotype (%),[4],6%
same,Population Mitotic Cells (%),[4],81%
same,Population Normal (%),[4],94%
same,Population Pyknosed Nuclei (%),[4],37%
same,Population Tubulin-Different-Phenotype (%),[4],74%
same,Total Cell Count,[4],153
same,Population Apoptotic (%),[5],53%
same,Population Fragmented Nuclei (%),[5],19%
same,Population Healthy Nuclei (%),[5],63%
same,Population Hoechst High Intensity Objects (%),[5],5%
same,Population Membrane Permeable-Phenotype (%),[5],1%
same,Population Mitochondria Different-Phenotype (%),[5],4%
same,Population Mitotic Cells (%),[5],46%
same,Population Normal (%),[5],94%
same,Population Pyknosed Nuclei (%),[5],17%
same,Population Tubulin-Different-Phenotype (%),[5],26%
same,Total Cell Count,[5],157
same,Population Apoptotic (%),[6],43%
same,Population Fragmented Nuclei (%),[6],26%
same,Population Healthy Nuclei (%),[6],48%
same,Population Hoechst High Intensity Objects (%),[6],6%
same,Population Membrane Permeable-Phenotype (%),[6],9%
same,Population Mitochondria Different-Phenotype (%),[6],8%
same,Population Mitotic Cells (%),[6],56%
same,Population Normal (%),[6],93%
same,Population Pyknosed Nuclei (%),[6],25%
same,Population Tubulin-Different-Phenotype (%),[6],51%
same,Total Cell Count,[6],164
same,Population Apoptotic (%),[7],50%
same,Population Fragmented Nuclei (%),[7],19%
same,Population Healthy Nuclei (%),[7],58%
same,Population Hoechst High Intensity Objects (%),[7],2%
same,Population Membrane Permeable-Phenotype (%),[7],1%
same,Population Mitochondria Different-Phenotype (%),[7],6%
same,Population Mitotic Cells (%),[7],50%
same,Population Normal (%),[7],97%
same,Population Pyknosed Nuclei (%),[7],22%
same,Population Tubulin-Different-Phenotype (%),[7],59%
same,Total Cell Count,[7],130
same,Population Apoptotic (%),[8],32%
same,Population Fragmented Nuclei (%),[8],22%
same,Population Healthy Nuclei (%),[8],38%
same,Population Hoechst High Intensity Objects (%),[8],9%
same,Population Membrane Permeable-Phenotype (%),[8],6%
same,Population Mitochondria Different-Phenotype (%),[8],12%
same,Population Mitotic Cells (%),[8],67%
same,Population Normal (%),[8],90%
same,Population Pyknosed Nuclei (%),[8],39%
same,Population Tubulin-Different-Phenotype (%),[8],72%
same,Total Cell Count,[8],145
same,Population Apoptotic (%),[9],52%
same,Population Fragmented Nuclei (%),[9],24%
same,Population Healthy Nuclei (%),[9],59%
same,Population Hoechst High Intensity Objects (%),[9],3%
same,Population Membrane Permeable-Phenotype (%),[9],0%
same,Population Mitochondria Different-Phenotype (%),[9],4%
same,Population Mitotic Cells (%),[9],47%
same,Population Normal (%),[9],96%
same,Population Pyknosed Nuclei (%),[9],15%
same,Population Tubulin-Different-Phenotype (%),[9],27%
same,Total Cell Count,[9],150
same,Population Apoptotic (%),[10],37%
same,Population Fragmented Nuclei (%),[10],33%
same,Population Healthy Nuclei (%),[10],50%
same,Population Hoechst High Intensity Objects (%),[10],5%
same,Population Membrane Permeable-Phenotype (%),[10],12%
same,Population Mitochondria Different-Phenotype (%),[10],8%
same,Population Mitotic Cells (%),[10],62%
same,Population Normal (%),[10],94%
same,Population Pyknosed Nuclei (%),[10],16%
same,Population Tubulin-Different-Phenotype (%),[10],60%
same,Total Cell Count,[10],156
same,Population Apoptotic (%),[11],60%
same,Population Fragmented Nuclei (%),[11],17%
same,Population Healthy Nuclei (%),[11],62%
same,Population Hoechst High Intensity Objects (%),[11],1%
same,Population Membrane Permeable-Phenotype (%),[11],1%
same,Population Mitochondria Different-Phenotype (%),[11],12%
same,Population Mitotic Cells (%),[11],40%
same,Population Normal (%),[11],98%
same,Population Pyknosed Nuclei (%),[11],19%
same,Population Tubulin-Different-Phenotype (%),[11],61%
same,Total Cell Count,[11],129
same,Population Fragmented Nuclei (%),[12],30%
same,Population Healthy Nuclei (%),[12],48%
same,Population Hoechst High Intensity Objects (%),[12],7%
same,Population Membrane Permeable-Phenotype (%),[12],18%
same,Population Mitochondria Different-Phenotype (%),[12],7%
same,Population Mitotic Cells (%),[12],39%
same,Population Normal (%),[12],92%
same,Population Pyknosed Nuclei (%),[12],20%
same,Population Tubulin-Different-Phenotype (%),[12],69%
same,Total Cell Count,[12],145
